# Screens as filed in PubChem BioAssay.
# This is a sample that favours compounds with a hit; in the whole collection about 3.4% have one here.
# AHR activator = activators of human aryl hydrocarbon receptor | P35869 | AHR-responsive luciferase reporter cells, luminescence | activation, % at 5 µM | 320,000 tested, 2.5% active | AID 2796; in the data active means activation above about 47%;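 further: 0% = vehicle wells and 100% = reference agonist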
# APOBEC3A inh = inhibitors of human APOBEC3A DNA deaminase; P31941; recombinant A3A, FAM/TAMRA ssDNA deamination fluorescence; inhibition, % at 20 µM; 330,000 tested, 0.41% active; AID 493011;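 active means at least 40% inhibition at 20 µM here, with at most 30% in a related deaminase screen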;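 further: plate controls were A3A with DMSO for no effect and wells lacking A3A enzyme for full effect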
# PolyA inhibitor = blocks polyadenylation in yeast reporter cells; S. cerevisiae SKY197-pL101 polyadenylation reporter, beta-gal luminescence; efflux-impaired pdr1/pdr3 knockout yeast; score 100 = 6 SD above DMSO; activity score, % at 12 µM; 300,000 tested, 0.02% active; AID 1875;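 active means lowest replicate activity score at least 50, where 100 means six control SD above control mean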;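 further: yeast exposed to compound for 9 h at 30 °C; higher score means more reporter readthrough which indicates perturbed polyadenylation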
# UCH37 DUB inh = inhibitors of human deubiquitinating enzyme UCH37; purified proteasome/UCH37, Ub-AMC cleavage fluorescence; AID 588478; inhibition, % (concentration not given with the values); Q9Y5K5; 330,000 tested, 0.33% active;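 active means mean inhibition over replicate wells above about 20%, limit read from the data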;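 further: 0% = compound-free wells with enzyme and 100% = wells lacking proteasome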
# Target sequence (Q9Y5K5 whole entry, looked up): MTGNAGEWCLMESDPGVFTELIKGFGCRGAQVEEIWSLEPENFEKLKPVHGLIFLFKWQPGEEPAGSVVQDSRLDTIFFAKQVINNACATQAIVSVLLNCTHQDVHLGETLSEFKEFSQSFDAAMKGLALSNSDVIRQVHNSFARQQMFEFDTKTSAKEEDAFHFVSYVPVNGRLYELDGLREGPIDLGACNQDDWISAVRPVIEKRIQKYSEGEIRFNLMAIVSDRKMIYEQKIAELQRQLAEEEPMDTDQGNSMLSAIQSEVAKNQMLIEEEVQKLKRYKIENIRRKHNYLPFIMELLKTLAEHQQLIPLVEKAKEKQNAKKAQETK
#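 Material: human UCH37 enzyme supplied as purified proteasome complex. Measure: % inhibition of Ub-AMC cleavage fluorescence. Medium: pH 7.4 Tris-HCl (50 mM) with ovalbumin, ATP-MgCl2, DTT. Times: 30 min preincubation with enzyme, 25 min cleavage at room temperature. Detection: AMC fluorescence intensity at 355/460 nm.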
# A3G deaminase = blocks human APOBEC3G single-stranded DNA deamination; Q9HC16; recombinant A3G, ssDNA deamination FAM/TAMRA fluorescence; inhibition, % at 20 µM; 330,000 tested, 0.28% active; AID 493012;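 active means inhibition of at least 40% at 20 µM, with no more than 30% in the related APOBEC3A deaminase screen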;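 further: plate controls were DMSO wells with A3G for no effect and wells lacking A3G enzyme for full effect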
# Arrestin-AP2 inh = human beta-arrestin and AP2 interaction inhibition. inhibition, % at 10 µM. 340,000 tested, 0.31% active. AID 504490. FITC-arrestin peptide / GST-AP2 beads, flow cytometry; AP2 beta2 appendage carries R879A mutation;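 active means inhibition above a set limit, near 3 SD of compounds lacking own fluorescence, cut at about 54% in these data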;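 further: plate controls were DMSO wells for no effect and 5 µM unlabelled arrestin peptide for full effect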
#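 test system = AP2 appendage R879A on GSH beads | buffer or medium = PBS plus Tween 20 (0.05%) and BSA (0.1%) | incubation = 12 min plus 1 h, RT | detection = bead flow cytometry, FITC channel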
# AHR act confirm = human AHR activation, confirmation. shares compounds with AHR activator. human cells, AHR-responsive luciferase reporter, luminescence. activation, % at 9 µM. 2,300 tested, 87% active; in the data active means activation above about 49%;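 further: HepG2 hepatoma cells carrying a DRE-driven firefly luciferase reporter; 0% = vehicle wells and 100% = reference agonist wells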
# PXR act counter = activates human PXR in AHR activator counter-screen; activation, % at 11.6 µM; 2,300 tested, 88% active; AID 434939; shares compounds with AHR activator; cell-based PXR reporter, luciferase luminescence; in the data active means activation above about 11%;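 further: human hepatoma DPX-2 cells expressing full-length human PXR; 0% = DMSO and 100% = reference agonist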
# Target sequence (O75469 whole entry, looked up): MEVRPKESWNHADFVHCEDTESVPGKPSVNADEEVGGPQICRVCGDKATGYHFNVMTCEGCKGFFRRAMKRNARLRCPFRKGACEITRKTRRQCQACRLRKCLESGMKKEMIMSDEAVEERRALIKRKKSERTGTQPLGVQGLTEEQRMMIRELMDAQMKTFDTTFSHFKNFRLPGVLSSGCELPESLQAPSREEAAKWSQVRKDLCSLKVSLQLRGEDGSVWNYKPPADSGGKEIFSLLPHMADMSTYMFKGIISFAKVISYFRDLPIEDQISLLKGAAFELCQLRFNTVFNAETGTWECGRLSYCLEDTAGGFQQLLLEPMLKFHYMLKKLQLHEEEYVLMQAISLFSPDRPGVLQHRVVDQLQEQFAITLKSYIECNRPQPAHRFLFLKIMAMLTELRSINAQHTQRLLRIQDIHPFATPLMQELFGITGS
# * hit, by the source's call; i = inactive; . = no result given; + = active, no number.
SMILES,AHR activator,APOBEC3A inh,PolyA inhibitor,UCH37 DUB inh,A3G deaminase,Arrestin-AP2 inh,AHR act confirm,PXR act counter
O=C1c2cccc3cccc(c23)C(=O)N1CCN1CCN(CC(O)COc2ccccc2)CC1 (stereo not drawn),86.9*,6.4,21.8,-0.7,-7.0,-3.1,58.8*,16.2*
C/C(CC(=O)Nc1cc(Cl)ccc1Cl)=N\NC(=O)c1ccccc1Br,71.3*,3.9,13.6,.,4.4,-22.3,.,.
COc1ccc(NC(=O)N2CCn3c2nc2ccccc23)cc1,29.9,1.5,-2.7,5.0,-1.0,18.0,.,.
Cc1cccc(CCN2C(N(C)C)=NC[C@@H]2Cc2ccccc2)c1,0.0,-1.9,.,3.7,-6.5,0.8,.,.
Cc1ccc(-n2cc(C(=O)c3ccc(N4CCN(C)CC4)cc3)nn2)cc1Cl,89.6*,-2.6,-6.3,-60.0,-10.6,0.8,0.7,14.9*
COc1ccc(N=Cc2c(O)[nH]c3ccccc23)cc1,128.9*,-3.5,-23.9,6.3,-6.3,-7.0,66.5*,17.5*
COCc1cc(C)nc2sc(C(=O)Nc3nccs3)c(N)c12,12.2,-4.7,15.8,-68.9,-5.0,-0.4,.,.
COc1ccc([C@H]2CC(=O)C=C(c3ccc(OC(F)(F)F)cc3)C2)cc1,1.5,-0.2,.,-0.9,-8.4,-18.9,.,.
O=C(Nc1nc(-c2ccco2)c(-c2ccco2)s1)C1CCC1,105.6*,15.0,-2.8,-4.7,3.9,23.1,91.0*,25.5*
Cc1cc(C)c(C#N)c(SCC(=O)c2cccs2)n1,165.1*,-2.0,-1.3,6.9,-5.0,8.9,111.6*,28.3*
COc1cc(C=Nn2c(-c3cc(C)[nH]n3)n[nH]c2=S)ccc1O,.,.,.,5.8,.,.,.,.
CCN(CC)c1ccc(/C=N/N(c2ccccc2)c2ccccc2)c(O)c1,94.1*,-0.5,0.4,.,-6.5,-1.3,89.7*,97.0*
Cc1nn2c(NCc3ccccn3)cc(C(C)C)nc2c1-c1ccccc1,5.2,-2.6,-36.6,-85.5,-5.0,-0.7,.,.
COC(=O)c1ccccc1NC(=O)c1ccc(-c2ccc(Br)cc2)o1,11.1,-4.3,-6.8,-42.1,-7.1,-4.2,.,.
Cc1ccc(NC(=S)N2CCN(CCN3C(=O)c4cccc5cccc(c45)C3=O)CC2)cc1,107.4*,0.7,3.1,2.6,3.1,-2.8,109.9*,57.5*
COC(=O)COc1ccc(C(c2c(C)[nH][nH]c2=O)c2c(C)[nH][nH]c2=O)cc1,.,-7.3,3.1,5.3,-4.3,-9.7,.,.
CCOc1ccc(Nc2nc(-c3sc(N)nc3C)cs2)cc1,114.3*,-2.0,-10.7,0.7,-0.7,8.0,112.3*,16.6*
CCCCOc1c(Br)cc(C=NO)cc1OCC,.,.,.,2.8,.,.,.,.
Cc1ccc(NC(=O)CCN2C(=O)c3cccc4cccc(c34)C2=O)cc1,46.7,0.8,28.1,-7.4,7.8,5.7,.,.
O=Nc1ccc(O)c2ncccc12,2.4,7.5,3.2,11.2,-3.6,4.8,.,.
CC(=O)NCc1ccc(S(=O)(=O)NN=Cc2ccc(Br)cc2)cc1,.,.,.,1.6,.,.,.,.
CC(=NNC(=O)CNC(=O)c1cccs1)c1ccc(Cl)c(Cl)c1,.,.,.,5.9,.,.,.,.
Cc1cc(SCC(=O)c2cccs2)nc2c(C)cccc12,82.6*,-7.7,-21.6,2.7,-5.7,10.3,99.9*,64.7*
NC(=NO)c1ccccc1N1CCCCC1,.,.,.,-0.7,.,.,.,.
O=C(NNC(=O)c1sccc1-n1cccc1)c1ccc(F)cc1,112.4*,-8.0,5.7,3.4,-7.3,-1.2,45.5,6.1
SMILES,AHR activator,APOBEC3A inh,PolyA inhibitor,UCH37 DUB inh,A3G deaminase,Arrestin-AP2 inh,AHR act confirm,PXR act counter
CN(c1ccccc1)c1nc(-n2ccnc2)nc(-n2ccnc2)n1,91.5*,-7.8,-32.6,1.5,-10.1,-1.4,106.5*,29.2*
COc1cc(C=NNC(=O)NC23CC4CC(CC(C4)C2)C3)ccc1O,.,.,.,3.8,.,.,.,.
COc1cccc(CNc2ccc3c(c2)ncn3C)c1OC,.,-0.1,-7.5,-5.6,0.1,-9.1,.,.
NCCCn1c(C(=O)c2ccc(Cl)cc2)c2ccc(C(F)(F)F)cc2[n+]1[O-],100.3*,-0.3,-20.4,.,-4.1,9.4,103.6*,28.9*
Cc1ccnc(Nc2nc(-c3ccc(Cl)cc3)cs2)c1,136.7*,-5.6,13.8,.,0.8,0.2,96.5*,32.4*
Brc1cccc(-c2n[nH]c(-c3ccccc3)n2)c1,117.5*,0.9,-12.8,5.8,0.7,32.6,127.9*,14.6*
C/C=C(/C)C(=O)Nc1cccc(C2=NOC3(C2)C[C@@H](C(N)=O)N(C(=O)[C@H]2CCC(=O)N2)C3)c1 (stereo partly drawn),2.5,0.3,-10.0,2.9,4.3,-3.0,.,.
COc1cc2c(cc1NC(=O)CSc1ccccn1)oc1ccccc12,105.2*,-3.5,-3.9,2.6,-7.2,18.5,91.2*,16.1*
COc1ccc(CCN2CC(C(=O)NCc3ccccc3)CCC2=O)cc1 (stereo not drawn),-0.4,-2.8,-14.9,1.2,-2.6,1.1,.,.
CCOc1ccc(NC(=O)c2cc(Cl)nc3ccccc23)cc1,94.9*,-4.4,9.8,3.4,-0.4,20.0,91.2*,11.1*
CC(=NNC(=O)c1cc(-c2ccccc2C)nc2ccccc12)c1cccnc1,.,.,.,-0.2,.,.,.,.
COc1ccc(Cl)cc1NC(=O)c1cccnc1,88.3*,-0.9,5.6,1.9,-4.6,29.8,107.1*,11.2*
O=C(NNC(=O)c1ccccc1-n1cccc1)c1ccc(F)cc1,90.2*,-3.0,-9.3,.,-8.3,13.0,101.1*,42.7*
O=c1cc(-c2ccc3c(c2)OCO3)oc2ccccc12,104.4*,-6.3,-20.9,-81.0,-7.3,4.6,142.5*,79.1*
N#Cc1c(SCC(=O)Nc2nc3ccccc3s2)sc2c(O)cc(=O)[nH]c12,24.5,78.3,.,-0.6,64.0,-5.3,.,.
COc1cccc(-c2nn(-c3ccccc3)cc2CO)c1,0.6,2.1,-2.3,2.9,-0.3,3.5,.,.
CCn1ncc(C(=O)Nc2ccccc2C)c1C,-1.6,0.7,11.6,-3.0,-0.8,0.1,.,.
OCC[n+]1ccc(/C=C/c2c[nH]c3ccccc23)cc1,23.2,36.1,10.3,3.0,1.4,-36.2,.,.
Nc1nc(-c2ccccc2)cc(-c2ccccc2O)n1,81.6*,-5.5,-35.5,4.5,-6.8,8.8,174.3*,22.2*
COc1ccc(Nc2nc3ccccc3n3cnnc23)cc1Cl,3.8,1.3,1.1,-32.4,-5.0,0.9,.,.
Cc1ccnc(Nc2nc(-c3ccc(F)cc3)cs2)c1,165.2*,1.4,-19.4,3.8,-0.3,3.1,132.2*,15.4*
CCOCC(=O)Nc1c(C(=O)Nc2ccc3c(c2)OCO3)oc2ccccc12,102.4*,-2.8,-19.0,-64.7,-2.7,15.9,105.6*,51.1*
O=c1c(C(c2ccccc2)c2c(O)nc3n(c2=O)CCCS3)c(O)nc2n1CCCS2,-0.4,6.1,8.5,3.2,-0.6,7.7,.,.
CC(CC(C)C)=NOc1nc(C)cc(C)n1,.,.,.,0.9,.,.,.,.
